Here are results for one molecule from ChEMBL document CHEMBL4680371, “Design and Structure-Activity Relationship of a Potent Furin Inhibitor Derived from Influenza Hemagglutinin” (ACS Med Chem Lett, 2021).

A short description of data set [1]: Stability of the compound in CD1 mouse plasma assessed as intact compound remaining measured after 2 mins by LC-MS/MS analysis. The format is ADME, cell-free. The settings on record: read-out: Stabilty. A digest of the protocol:
(§1)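 Peptide incubated ex vivo in mouse plasma at 37 °C and sampled at several time points, using the ng/mL concentration range. Intact peptide quantified by high-resolution mass spectrometry and expressed as percentage remaining; t1/2 derived from the time course. Each time point run in triplicate; mean and mean ± SD reported.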

The nature of data set [2]: Half life in CD1 mouse plasma by LC-MS/MS analysis. The format is ADME, cell-free. The following applies: CD1, mouse. A digest of the protocol: as §1
The target of a further data set is Furin (Homo sapiens, UniProt P09958). Kind of data set: Inhibition of recombinant soluble human furin using pyroGlu-Arg-Thr-Lys-Arg-methyl-coumaryl-7-amide as substrate measured after 1 hr. The method in brief:
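Soluble human recombinant furin was tested in a competitive kinetic assay. Ki is reported as the mean ± SD of at least two independent experiments.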

Where a SMILES comes first, the peptide text is derived from it.

Sequence of Furin (P09958 whole entry): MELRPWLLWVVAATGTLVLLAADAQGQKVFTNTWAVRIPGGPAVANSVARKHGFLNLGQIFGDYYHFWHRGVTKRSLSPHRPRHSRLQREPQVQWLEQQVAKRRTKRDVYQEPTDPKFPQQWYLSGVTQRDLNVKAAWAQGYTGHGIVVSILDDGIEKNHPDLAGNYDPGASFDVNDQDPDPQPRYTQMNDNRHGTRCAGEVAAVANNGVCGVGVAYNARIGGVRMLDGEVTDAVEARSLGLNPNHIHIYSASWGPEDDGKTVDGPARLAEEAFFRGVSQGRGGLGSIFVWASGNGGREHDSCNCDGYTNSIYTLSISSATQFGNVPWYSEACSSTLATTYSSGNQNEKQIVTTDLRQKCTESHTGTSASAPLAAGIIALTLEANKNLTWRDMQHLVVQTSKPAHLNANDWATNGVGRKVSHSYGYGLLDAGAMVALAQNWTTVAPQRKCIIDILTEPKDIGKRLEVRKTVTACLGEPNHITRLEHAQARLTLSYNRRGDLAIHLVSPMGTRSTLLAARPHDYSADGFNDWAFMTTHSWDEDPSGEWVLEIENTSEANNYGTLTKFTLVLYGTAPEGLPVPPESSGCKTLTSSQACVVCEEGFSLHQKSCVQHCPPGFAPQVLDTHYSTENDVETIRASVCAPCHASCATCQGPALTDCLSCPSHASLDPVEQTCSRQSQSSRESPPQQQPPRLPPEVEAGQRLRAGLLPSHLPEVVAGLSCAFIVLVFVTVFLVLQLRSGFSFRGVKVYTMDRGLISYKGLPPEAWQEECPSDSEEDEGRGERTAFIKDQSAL

With `CC[C@H](C)[C@H](NC(=O)[C@H](CCCNC(=N)N)NC(=O)[C@H](C)NC(=O)[C@@H]1CCCN1C(C)=O)C(=O)N[C@@H](CCCNC(=N)N)C(=O)N[C@@H](CCCCN)C(=O)N[C@@H](CCCCN)C(=O)N[C@@H](CCCNC(=N)N)C(=O)N[C@H](C(N)=O)[C@@H](C)O` (Ac-PARIRKKRT-NH2), in data set [1], the remaining at 2 min came out at 15%. The same molecule yielded a half-life in data set [2] of 44.4 s. At Furin, the inhibition constant (Ki) is 8 nM.

Usually half-life stands for the time in which the quantity being followed falls by half. Low values mean rapid decline, high ones slow decline. Usually Ki stands for the equilibrium dissociation constant of an inhibitor or competing ligand from its target.
